# Residues, ends and D or L forms follow the SMILES beside them.
# How the values were obtained:
# [1] = target: recombinant human His-tagged CD13 (Homo sapiens, UniProt P15144); test: CD13 enzymatic activity assay; format: biochemical
# αvβ3 = αvβ3 (Homo sapiens, UniProt P05106+P06756); test: Integrin competitive binding assay with CisoDGRC-peroxidase
# [2] = cited from earlier work
# WEHI-164 fibrosarcoma = test: Anti-tumor activity in the WEHI-164 fibrosarcoma model; format: in vivo, BALB/c female mice; conditions: dose-escalation, i.v.
# How it was run: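 Female BALB/c mice, 6–7 weeks old, received 1.5 × 10^6 WEHI-164 cells s.c. in the left flank. On day 5, mice got single i.v. doses of TNF-loaded gold nanoparticles (1–4 or 9–16 bioactive TNF molecules/nanoparticle) in 0.9% NaCl with 100 µg/mL HSA. Tumors were measured with calipers and volumes from day 5 to day 9 were normalized to day 5. Data are mean ± SE from 1–7 independent experiments, 6 mice each.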
compound,measurement,setting,value
"N=C(N)NCCC[C@@H]1NC(=O)CNC(=O)[C@H](CC(N)=O)NC(=O)CNC(=O)[C@H](CS)NC(=O)CNC1=O [N1, c(CGNGRG)] (cyclo(CGNGRG))",CD13 inhibition efficiency relative to NGR-2C(Y),"[1]; enzyme inhibition, 30 min at 37 °C",5–6 fold
same,Binding efficiency to CD13 relative to CNGRC (NGR-2C) and c(CNGRGG) (N3),"[1]; recombinant soluble CD13, enzyme binding and inhibition experiments",6–10 fold
same,EC50,αvβ3,10 µM
CNGRC (disulfide) [NGR-2C],Half-life of asparagine (deamidation),[2],3 to 4 h
CNGRCG-TNF (disulfide) [NGR-TNF],Shape of dose-response curve (tumor growth day 5 to day 9),WEHI-164 fibrosarcoma,U-shaped dose-response curve

# Source: paper PMC4876925 (Nano research, 2016)
